What all share (assay type): functional
The subject of experiment [1] is Vero. The experiment can be described thus: Antiviral activity against herpesvirus vero cells in tissue culture. The settings on record: Chlorocebus sabaeus, read-out: ID50 (the source's name).
A short description of experiment [2]: Antiviral activity against herpesvirus […] cells in tissue culture. The settings on record: Homo sapiens; read-out: ID50 (the source's name).
The subject of experiment [3] is Human alphaherpesvirus 1. The experiment can be described thus: Antiviral activity against herpesvirus HSV-1 in BWS strain in Vero cells. The conditions noted are these: Human alphaherpesvirus 1, Vero; read-out: ID50 (the source's name). An outline of the steps: (§1)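 HSV-1 strain BWS or HSV-2 strain G plaque-reduction assay in Vero cells; ID50 reported in µg/mL.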

For experiment [4], the system named is Human alphaherpesvirus 2. The experiment can be described thus: Antiviral activity against herpesvirus HSV-2 in G strain in tissue culture in Vero cells. The settings on record: Human alphaherpesvirus 2, Vero; read-out: ID50 (the source's name). An outline of the steps: as §1
Experiment [5] relates to Human betaherpesvirus 5. The experiment can be described thus: Antiviral activity against herpesvirus HCMV in AD-169 strain in […] cells. The conditions noted are these: read-out: ID50 (the source's name). An outline of the steps:
(§2)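 HCMV strain AD-169 plaque-reduction assay in MRC-5 cells (human lung fibroblasts); ID50 reported in µg/mL.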

In experiment [6] the test system is Human alphaherpesvirus 2. The experiment can be described thus: Antiviral activity against herpesvirus HSV-2 in G strain in tissue culture. The conditions noted are these: read-out: ID50 (the source's name). Put shortly:
as §1

Experiment [7] relates to Human alphaherpesvirus 1. In words: Antiviral activity against herpesvirus HSV-1 in BWS strain in tissue culture. The conditions noted are these: read-out: ID50 (the source's name). An outline of the steps: as §1
Experiment [8] deals with Human betaherpesvirus 5. In words: Antiviral activity against herpesvirus HCMV in AD-169 strain in tissue culture. The settings on record: read-out: ID50 (the source's name). Put shortly: as §2
For experiment [9], the system named is Vero. In words: Antiviral activity against herpesvirus vero cells in tissue culture. The settings on record: Chlorocebus sabaeus, read-out: ID50 (the source's name).
A short description of experiment [10]: Antiviral activity against herpesvirus […] cells in tissue culture. The settings on record: Homo sapiens; read-out: ID50 (the source's name).

SMILES strings stand for the structures. ≈ marks a conversion by molar mass, not a printed value.

For the compound `Nc1ncnc2c1ncn2CC[C@@H](CO)OCP(=O)(O)O`, the IC50 (in the experiment with Vero [1]; in experiment [2]; in the experiment on Human alphaherpesvirus 1 [3]; in the experiment with Human alphaherpesvirus 2 [4]; with Human betaherpesvirus 5 [5]) was more than 100 µg/mL each time.

`Nc1nc(O)c2ncn(CC[C@@H](CO)OCP(=O)(O)O)c2n1`: the IC50 with Vero [1] was more than 100 µg/mL; in [2], 10 µg/mL (≈ 30 µM); in the experiment with Human alphaherpesvirus 1 [3], more than 100 µg/mL; in the experiment with Human alphaherpesvirus 2 [4], 97 µg/mL (≈ 291 µM); in the experiment with Human betaherpesvirus 5 [5] it was 1 µg/mL (≈ 3 µM).

In the case of `Nc1nc2c(ncn2COC(CO)CO)c(=O)[nH]1` [GANCICLOVIR], the IC50 with Human alphaherpesvirus 2 [6] is 1.6 µg/mL (≈ 6.27 µM); in the experiment with Human alphaherpesvirus 1 [7], 0.2 µg/mL (≈ 0.784 µM); in the experiment with Human betaherpesvirus 5 [8] it was 5 µg/mL (≈ 19.6 µM); with Vero [9] it was more than 100 µg/mL; in experiment [10] it was more than 100 µg/mL.

As for `Nc1ccn(CC[C@@H](CO)OCP(=O)(O)O)c(=O)n1`, the IC50 (with Vero [1]; in experiment [2]; in the experiment with Human alphaherpesvirus 1 [3]; with Human alphaherpesvirus 2 [4]; in the experiment on Human betaherpesvirus 5 [5]) was more than 100 µg/mL in each case.

These data come from ChEMBL document CHEMBL1125064, “Synthesis and antiviral activity of (S)-9-[4-hydroxy-3-(phosphonomethoxy)butyl]guanine” (1990).
